Active and inactive are the calls of the source. The rule behind the calls is not given here.
Columns and labels:
[1] = Inhibition of human PI3Kgamma R459Q mutant using PIP2 as substrate in presence of ATP measured after 30 mins by HTRF assay
[2] = Cmax in rat at 10 mg/kg, po; assay type: ADME, organism-based; design: route oral, dose 10 mg/kg; details: in vivo
Procedure, shortened: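 Male rats given 10 mg/kg p.o.; Cmax and terminal half-life taken from the plasma concentration–time profile.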

[3] = target: Phosphatidylinositol 4,5-bisphosphate 3-kinase catalytic subunit beta isoform (Homo sapiens) (UniProt P42338); assay: Inhibition of PI3Kbeta (unknown origin) transfected in human Rh30 cells assessed as reduction in AKT phosphorylation at Ser473 residue at 10XIC50 by western blot analysis; assay type: cell-based
Procedure, shortened: (§1)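 Rh30 cells ectopically expressing membrane-anchored, N-terminally myristoylated, constitutively active p110α, β, γ or δ. Akt phosphorylation assessed by Western blot; lysates made in RIPA buffer, equal protein heated at 95 °C for 10 min in SDS loading buffer.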

SK-OV-3 = assay: Antitumor activity against human SK-OV-3 cells xenografted in BALB/cA nude mouse assessed as tumor growth at 20 mg/kg, po administered once a day for 21 days and measured twice per week; assay type: functional; details: dose 20 mg/kg/day; time 21 day
Procedure, shortened: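 Female BALB/cA nude mice, 4–5 weeks old. SKOV-3 xenografts passaged once in vivo, then 1.5 mm³ fragments implanted s.c. in the right flank by trocar. At about 100 mm³ mice were randomized to vehicle or drug given orally once daily. Tumor size and body weight measured twice weekly; V = length × width²/2.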

Homo sapiens = organism: Homo sapiens; assay: Selectivity index, ratio of IC50 for human PI3Kgamma R459Q mutant to IC50 for human PI3Kalpha by HTRF assay
Procedure, shortened: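 The PI3K isoforms were assayed with an HTRF kit. Each enzyme was incubated in assay buffer containing 10 μM PIP2, and the reaction was started with ATP and run 30 min at room temperature. Stop solution and detection mix were then added and light emission was read. IC50 values were averages of at least 3 separate determinations, and each index is the ratio of IC50 values.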

[4] = Toxicity in 6 hrs fasted BALB/cA nude mouse xenografted with human SK-OV-3 cells assessed as blood glucose tolerance at 5 to 20 mg/kg, po administered once a day for 18 days and measured upto 2 hrs post-last dose by oral glucose tolerance test; assay type: organism-based; details: in vivo, 432 h, dose 5-20 mg/kg/day, time 18 day
Procedure, shortened: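 Female BALB/cA nude mice, 4–5 weeks old, carried s.c. SKOV-3 xenograft fragments. They were dosed orally once daily for 18 days with vehicle or compound, then fasted 6 h and given glucose orally at 2 g/kg. Blood was sampled at set times up to 2 h, and glucose was measured with a blood glucose meter.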

[5] = target: Voltage-gated inwardly rectifying potassium channel KCNH2 (Homo sapiens, UniProt Q12809); assay: Inhibition of human ERG expressed in CHO cells at holding potential of -80 mV by patch clamp assay; assay type: cell-based
Procedure, shortened: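 Patch clamp on CHO cells stably expressing hERG, at room temperature. External solution (mM): 145 NaCl, 5 KCl, 2 CaCl2, 1 MgCl2, 10 HEPES, 10 glucose, pH 7.4. Pipette solution: 140 KCl, 1 MgCl2, 0.1 CaCl2, 5 EGTA, 10 HEPES, pH 7.3. Pipettes 3–5 MΩ; peak hERG current amplitude measured.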

PC-3 = assay: Antiproliferative activity against human PC-3 cells assessed as reduction in cell viability after 72 hrs by sulforhodamine B assay; assay type: functional, cell-based; details: PC-3, 72 h
Procedure, shortened: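 SRB assay. Exponentially growing cells seeded at 3000–5000/well, compounds added serially diluted after 24 h, cultured 72 h. Cells fixed with 10% TCA, stained with SRB, dye dissolved in 10 mM Tris-HCl, absorbance read at 560 nm. Inhibition = (ODcontrol − ODtreated)/ODcontrol × 100%. IC50 is the mean of at least three independent tests.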

[6] = Oral bioavailability in rat at 10 mg/kg; assay type: ADME, organism-based; details: in vivo
Procedure, shortened: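 Male rats were dosed orally at 10 mg/kg, with a parallel i.v. arm at 5 mg/kg. Plasma PK parameters were derived, including Cmax, Tmax, T1/2 and AUC0-∞, with oral bioavailability (F) reported against the i.v. arm.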

[7] = target: T1, Phosphatidylinositol 4,5-bisphosphate 3-kinase catalytic subunit alpha isoform (Homo sapiens, UniProt P42336); assay: Inhibition of PI3Kalpha (unknown origin) transfected in human Rh30 cells assessed as reduction in AKT phosphorylation at Ser473 at 14 nM by western blot analysis; assay type: cell-based
Procedure, shortened: as §1

[8] = system: RAF proto-oncogene serine/threonine-protein kinase (Homo sapiens), P04049 [Y340D,Y341D]; assay: Inhibition of human recombinant c-Raf Y340D/Y341D mutant (306 to end residues) using inactive MEK1 as substrate at 10 uM incubated for 40 mins in presence of [gamma33P-ATP] by radiometric scintillation counting analysis
[9] = target: CYP450 (isoform not stated) (Homo sapiens, UniProt P04798+P05177+P05181+P08684+P10632+P10635+P11509+P11712+P13584+P20813+P20815+P20853+P24462+P24903+P33260+P33261+P51589+P78329+P98187+Q02928+Q08477+Q16678+Q16696+Q5TCH4+Q6VVX0+Q7Z449+Q8TAV3+Q96SQ9+Q9HB55); assay: Inhibition of CYP450 (unknown origin); assay type: ADME, protein assay
[10] = Toxicity in BALB/cA nude mouse xenografted with human SK-OV-3 cells assessed as changes in body weight at 5 to 20 mg/kg, po administered once a day for 21 days and measured twice per week; assay type: organism-based; details: in vivo, 504 h, dose 5-20 mg/kg/day, time 21 day
Procedure, shortened: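 Female BALB/cA nude mice, 4–5 weeks old, received s.c. passaged SKOV-3 tumor fragments (1.5 mm³) in the right flank. At about 100 mm³ they were randomized to oral vehicle or compound once daily for 21 days. Body weight was measured individually twice per week.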

PI3K p110 beta/p85 alpha = PI3K p110 beta/p85 alpha (Homo sapiens, UniProt P42338); assay: Inhibition of human PI3K p110beta/p85alpha using PIP2 as substrate incubated for 30 mins in presence of ATP measured after 30 mins by HTRF assay
[11] = Inhibition of human PI3K p110alpha H1047R mutant/p85alpha using PIP2 as substrate incubated for 30 mins in presence of ATP by HTRF assay
[12] = Metabolic stability in rat hepatocytes assessed as half life; assay type: ADME, cell-based, Hepatocyte
[13] = target: T1, Phosphatidylinositol 4,5-bisphosphate 3-kinase catalytic subunit alpha isoform; assay: Inhibition of human PI3Kalpha using PIP2 as substrate in presence of ATP measured after 30 mins by HTRF assay
Procedure, shortened: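 HTRF kit assay. Enzyme incubated with 10 μM PIP2; reaction started by adding ATP and run 30 min at room temperature, then stop solution and detection mix added and luminescence read. Compounds kept as 10 mM DMSO stocks.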

[14] = target: PI3-kinase p110-delta/p85-alpha (Homo sapiens, UniProt O00329); assay: Inhibition of human PI3K p110delta/p85alpha using PIP2 as substrate in presence of ATP measured after 30 mins by HTRF assay

T1 sequence (P42336 whole entry, canonical isoform): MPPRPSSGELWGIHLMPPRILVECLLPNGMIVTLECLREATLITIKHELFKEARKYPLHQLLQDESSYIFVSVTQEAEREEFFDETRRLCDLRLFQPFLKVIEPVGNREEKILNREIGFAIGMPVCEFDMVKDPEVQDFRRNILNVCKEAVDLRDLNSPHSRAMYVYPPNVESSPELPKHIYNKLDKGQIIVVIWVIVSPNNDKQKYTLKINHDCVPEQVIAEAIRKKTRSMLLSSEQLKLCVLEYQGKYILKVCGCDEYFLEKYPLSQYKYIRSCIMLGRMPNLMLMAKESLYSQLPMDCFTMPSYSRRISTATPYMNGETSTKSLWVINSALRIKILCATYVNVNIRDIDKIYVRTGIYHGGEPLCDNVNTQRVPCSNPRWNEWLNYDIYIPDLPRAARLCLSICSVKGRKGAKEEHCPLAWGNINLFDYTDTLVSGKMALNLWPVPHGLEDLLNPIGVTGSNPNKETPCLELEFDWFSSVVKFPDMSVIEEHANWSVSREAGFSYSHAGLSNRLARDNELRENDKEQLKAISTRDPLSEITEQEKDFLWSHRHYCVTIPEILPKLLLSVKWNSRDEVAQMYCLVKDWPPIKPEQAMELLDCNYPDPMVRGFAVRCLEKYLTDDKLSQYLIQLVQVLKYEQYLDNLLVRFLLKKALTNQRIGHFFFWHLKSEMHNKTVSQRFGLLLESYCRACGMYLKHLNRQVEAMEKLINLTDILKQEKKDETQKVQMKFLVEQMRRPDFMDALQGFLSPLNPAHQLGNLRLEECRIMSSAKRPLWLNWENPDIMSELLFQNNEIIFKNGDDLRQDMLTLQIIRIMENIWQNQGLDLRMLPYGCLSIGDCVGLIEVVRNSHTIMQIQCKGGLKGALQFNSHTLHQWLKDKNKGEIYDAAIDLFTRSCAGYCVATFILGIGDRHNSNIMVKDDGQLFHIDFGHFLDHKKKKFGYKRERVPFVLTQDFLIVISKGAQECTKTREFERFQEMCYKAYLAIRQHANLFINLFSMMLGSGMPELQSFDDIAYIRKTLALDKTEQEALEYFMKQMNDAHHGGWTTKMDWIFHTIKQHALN
Sequence of Phosphatidylinositol 4,5-bisphosphate 3-kinase catalytic subunit beta isoform (Homo sapiens) (P42338 whole entry, looked up, canonical isoform): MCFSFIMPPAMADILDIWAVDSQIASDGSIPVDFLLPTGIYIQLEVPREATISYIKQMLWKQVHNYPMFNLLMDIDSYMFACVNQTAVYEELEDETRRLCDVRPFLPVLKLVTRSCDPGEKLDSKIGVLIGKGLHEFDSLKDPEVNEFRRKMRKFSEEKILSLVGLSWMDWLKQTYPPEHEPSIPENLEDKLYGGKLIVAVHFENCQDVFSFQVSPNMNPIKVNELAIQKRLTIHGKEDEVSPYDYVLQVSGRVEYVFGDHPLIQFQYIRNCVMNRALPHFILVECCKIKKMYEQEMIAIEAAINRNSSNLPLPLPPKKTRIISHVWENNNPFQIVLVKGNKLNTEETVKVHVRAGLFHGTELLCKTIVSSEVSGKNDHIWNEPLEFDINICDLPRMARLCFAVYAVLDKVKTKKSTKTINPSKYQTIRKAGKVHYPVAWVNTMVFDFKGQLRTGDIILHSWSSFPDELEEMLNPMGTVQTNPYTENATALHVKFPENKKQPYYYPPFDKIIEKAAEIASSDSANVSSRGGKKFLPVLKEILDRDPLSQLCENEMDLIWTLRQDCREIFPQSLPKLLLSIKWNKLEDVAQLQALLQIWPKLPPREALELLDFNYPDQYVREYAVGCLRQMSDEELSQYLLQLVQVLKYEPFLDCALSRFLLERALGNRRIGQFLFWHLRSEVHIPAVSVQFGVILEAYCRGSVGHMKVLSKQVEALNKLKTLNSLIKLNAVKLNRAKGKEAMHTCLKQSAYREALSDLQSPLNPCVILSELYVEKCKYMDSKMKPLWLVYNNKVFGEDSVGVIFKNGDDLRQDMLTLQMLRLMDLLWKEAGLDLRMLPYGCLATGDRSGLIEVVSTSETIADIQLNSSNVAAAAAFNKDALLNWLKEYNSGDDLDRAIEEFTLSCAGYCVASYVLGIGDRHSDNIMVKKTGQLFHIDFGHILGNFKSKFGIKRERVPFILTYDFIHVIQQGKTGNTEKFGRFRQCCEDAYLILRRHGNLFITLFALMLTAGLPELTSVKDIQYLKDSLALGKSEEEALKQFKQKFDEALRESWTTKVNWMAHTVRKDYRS
Sequence of RAF proto-oncogene serine/threonine-protein kinase (Homo sapiens), P04049 [Y340D,Y341D] (P04049 whole entry Y340D/Y341D, canonical isoform): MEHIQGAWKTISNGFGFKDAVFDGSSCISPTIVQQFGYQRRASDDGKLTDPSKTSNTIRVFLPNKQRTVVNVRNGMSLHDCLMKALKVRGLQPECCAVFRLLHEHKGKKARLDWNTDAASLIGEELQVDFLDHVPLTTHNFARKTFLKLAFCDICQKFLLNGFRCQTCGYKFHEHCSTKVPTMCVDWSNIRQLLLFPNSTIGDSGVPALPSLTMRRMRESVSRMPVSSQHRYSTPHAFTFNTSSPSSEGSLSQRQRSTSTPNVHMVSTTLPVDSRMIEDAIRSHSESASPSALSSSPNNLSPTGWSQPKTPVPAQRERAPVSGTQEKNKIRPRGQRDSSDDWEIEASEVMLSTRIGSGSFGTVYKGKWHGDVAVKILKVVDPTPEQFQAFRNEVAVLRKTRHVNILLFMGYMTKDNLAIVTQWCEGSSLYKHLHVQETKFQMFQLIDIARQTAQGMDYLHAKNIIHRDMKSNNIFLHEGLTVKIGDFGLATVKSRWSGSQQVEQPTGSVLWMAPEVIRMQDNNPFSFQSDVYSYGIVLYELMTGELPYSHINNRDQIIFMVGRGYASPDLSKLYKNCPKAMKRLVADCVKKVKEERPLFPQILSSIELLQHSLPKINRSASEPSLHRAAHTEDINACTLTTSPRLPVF
Sequence of Voltage-gated inwardly rectifying potassium channel KCNH2 (Q12809 whole entry): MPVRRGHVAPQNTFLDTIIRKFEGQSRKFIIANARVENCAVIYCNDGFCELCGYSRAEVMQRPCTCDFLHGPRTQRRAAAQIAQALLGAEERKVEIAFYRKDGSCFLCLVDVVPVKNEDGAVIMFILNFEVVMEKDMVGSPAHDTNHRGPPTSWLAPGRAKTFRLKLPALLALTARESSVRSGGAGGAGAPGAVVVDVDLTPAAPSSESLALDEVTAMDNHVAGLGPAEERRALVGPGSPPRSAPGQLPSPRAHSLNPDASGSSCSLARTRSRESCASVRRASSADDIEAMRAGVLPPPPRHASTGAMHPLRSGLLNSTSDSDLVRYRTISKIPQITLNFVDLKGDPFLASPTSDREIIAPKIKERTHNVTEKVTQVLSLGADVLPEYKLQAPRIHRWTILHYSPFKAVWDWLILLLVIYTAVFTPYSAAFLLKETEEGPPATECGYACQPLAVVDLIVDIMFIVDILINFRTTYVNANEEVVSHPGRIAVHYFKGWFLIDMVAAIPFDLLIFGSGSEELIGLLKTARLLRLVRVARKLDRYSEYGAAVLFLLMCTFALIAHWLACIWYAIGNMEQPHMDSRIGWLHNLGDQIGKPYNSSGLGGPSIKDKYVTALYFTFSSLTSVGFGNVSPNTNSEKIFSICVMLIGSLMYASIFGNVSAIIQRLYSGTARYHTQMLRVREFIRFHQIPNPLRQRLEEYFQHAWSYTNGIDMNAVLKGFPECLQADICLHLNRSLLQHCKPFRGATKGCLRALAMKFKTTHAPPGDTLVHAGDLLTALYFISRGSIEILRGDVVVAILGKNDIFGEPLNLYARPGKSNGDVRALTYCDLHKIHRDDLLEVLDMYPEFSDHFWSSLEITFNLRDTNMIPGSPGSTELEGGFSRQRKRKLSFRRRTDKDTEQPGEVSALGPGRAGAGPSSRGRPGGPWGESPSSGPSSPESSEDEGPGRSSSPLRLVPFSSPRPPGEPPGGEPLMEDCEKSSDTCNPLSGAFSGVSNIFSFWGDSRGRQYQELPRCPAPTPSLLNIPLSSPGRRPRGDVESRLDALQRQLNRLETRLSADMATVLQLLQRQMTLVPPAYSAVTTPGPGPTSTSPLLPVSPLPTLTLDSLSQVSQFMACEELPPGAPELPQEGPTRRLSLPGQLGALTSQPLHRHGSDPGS
Sequence of PI3K p110 beta/p85 alpha (P27986 whole entry): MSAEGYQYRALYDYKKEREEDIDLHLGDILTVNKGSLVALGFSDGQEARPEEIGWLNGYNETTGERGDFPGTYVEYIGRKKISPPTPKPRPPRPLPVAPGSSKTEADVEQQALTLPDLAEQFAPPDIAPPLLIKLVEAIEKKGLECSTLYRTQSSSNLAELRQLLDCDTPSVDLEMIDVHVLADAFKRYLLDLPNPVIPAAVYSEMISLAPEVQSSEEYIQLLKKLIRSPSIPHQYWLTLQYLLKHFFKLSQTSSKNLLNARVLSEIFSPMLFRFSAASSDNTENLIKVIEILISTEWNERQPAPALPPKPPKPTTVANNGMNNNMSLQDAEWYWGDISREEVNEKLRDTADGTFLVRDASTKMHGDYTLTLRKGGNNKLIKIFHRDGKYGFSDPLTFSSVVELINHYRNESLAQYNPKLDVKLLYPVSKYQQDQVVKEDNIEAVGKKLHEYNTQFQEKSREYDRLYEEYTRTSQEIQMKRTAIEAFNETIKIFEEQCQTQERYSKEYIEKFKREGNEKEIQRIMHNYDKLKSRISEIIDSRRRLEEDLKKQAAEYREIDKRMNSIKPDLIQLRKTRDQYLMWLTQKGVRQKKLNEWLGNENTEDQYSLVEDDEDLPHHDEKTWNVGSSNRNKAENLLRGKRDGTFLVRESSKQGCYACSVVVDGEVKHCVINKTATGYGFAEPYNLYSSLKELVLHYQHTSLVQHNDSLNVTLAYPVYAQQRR
Sequence of PI3K p110 beta/p85 alpha (P42338 whole entry): as the sequence (P42338 whole entry, looked up, canonical isoform) above

IC50 [1]: 225 nM
Cmax [2]: 832 ng/mL
inhibition [3]: Active
Ratio IC50 (Homo sapiens): 38
IC50 (PC-3): < 1000 nM
bioavailability [6]: 36.9%
inhibition [7]: Active
inhibition [8]: > 50%
IC50 [9]: > 30000 nM
IC50 (PI3K p110 beta/p85 alpha): 598 nM
IC50 [11]: 8.4 nM
half-life [12]: 2.46 h
IC50 [13]: 5.9 nM
IC50 [14]: 78.7 nM
SMILES: COC(=O)Nc1cc(C(F)(F)F)c(-c2nc(N3CCOCC3)c3cc(CN4CCN(S(C)(=O)=O)CC4)cn3n2)cn1 [RISOVALISIB]
Activity (SK-OV-3): 37%
Activity [4]: Non-Toxic
IC50 [5]: > 40000 nM
Activity [10]: Non-Toxic

Reference: ChEMBL document CHEMBL4732078 (Eur J Med Chem, 2021)
